From ChEMBL document CHEMBL3102767, “Identifying novel targets in renal cell carcinoma: design and synthesis of affinity chromatography reagents” (Bioorg Med Chem, 2014)

How the values were obtained:
[1] = Selectivity ratio of IC50 for human RCC4/VHL cells to IC50 for human RCC4 cells; format: functional
Outline: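 IC50 values from 4-day XTT growth inhibition in RCC4/VHL and parental RCC4 cells (serial dilution from 40 µM top, triplicate); ratio taken as RCC4/VHL IC50 over RCC4 IC50.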

[2] = Cytotoxicity against human RCC4 cells after 4 days by XTT assay; format: functional, cell-based; details: RCC4, 96 h
Outline: (§1)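 RCC4 (VHL-null) and RCC4/VHL (VHL reintroduced) cells kept in DMEM plus 10% FCS. After 4 d, media removed; XTT (0.3 mg/mL) with N-methyl dibenzopyrazine methyl sulfate in phenol red-free media added, 1–2 h at 37 °C. IC50 = concentration giving 50% growth inhibition.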

[3] = Cytotoxicity against human RCC4/VHL cells after 4 days by XTT assay; format: functional, cell-based; details: 96 h; outline: as §1

**Q.** What does the source list for `Cc1cccc(S(=O)(=O)NCc2ccc(C(=O)Nc3cccnc3)cc2)c1`?
**A.** Ratio IC50 [1]: > 100; IC50 [2]: < 1 µM

**Q.** Which results are given for `COc1ccc(S(=O)(=O)NCc2ccc(C(=O)Nc3cccnc3)cc2)cc1OC`?
**A.** Ratio IC50 [1]: >100; IC50 [2]: < 1 µM

**Q.** For `CCN(c1cccc(C)c1)c1nc(-c2ccncc2-c2cn(CCOCCOCCOCCOCCOCCOCCN)nn2)cs1`, which IC50 [3] is on record?
**A.** The IC50 was over 40 µM.

**Q.** What about the IC50 [2] of the same compound?
**A.** The IC50 was over 40 µM.

**Q.** What does the source list for `NCCOCCOCCOCCOCCOCCOCCCc1ccc(S(=O)(=O)NCc2ccc(C(=O)Nc3ccccc3)cc2)cc1`?
**A.** IC50 [3]: > 40 µM; IC50 [2]: > 40 µM

**Q.** Which “Ratio IC50” value [1] does the source give for `Cc1cccc(Nc2nc(-c3ccncc3)cs2)c1` here?
**A.** The value was 19.

**Q.** And the IC50 [3]?
**A.** Its IC50 is 40 µM.

**Q.** And the IC50 [2]?
**A.** Its IC50 is 2.1 µM.

**Q.** With `Cc1cccc(Nc2nc(-c3ccnc(-c4cn(CCOCCOCCOCCOCCOCCOCCN)nn4)c3)cs2)c1` as the compound, how does the IC50 [3] read?
**A.** Its IC50 is over 40 µM.

**Q.** And the IC50 [2]?
**A.** The IC50 was over 40 µM.

**Q.** With `NCCOCCOCCOCCOCCOCCOCC#Cc1ccc(S(=O)(=O)NCc2ccc(C(=O)Nc3cccnc3)cc2)cc1` as the compound, how does the “Ratio IC50” value [1] read?
**A.** Its value is over 7.

**Q.** What about the IC50 [3] of the same compound?
**A.** The IC50 was over 40 µM.

**Q.** And the IC50 [2]?
**A.** Its IC50 is 5.8 µM.

**Q.** With `CN1CCN(Cc2ccc(S(=O)(=O)NCc3ccc(C(=O)Nc4cccnc4)cc3)cc2)CC1` as the compound, how does the “Ratio IC50” value [1] read?
**A.** The value was over 100.

**Q.** What about the IC50 [2] of the same compound?
**A.** The IC50 was under 1 µM.

**Q.** With `NCCOCCOCCOCCOCCOCCOCCCc1ccc(S(=O)(=O)NCc2ccc(C(=O)Nc3cccnc3)cc2)cc1` as the compound, how does the “Ratio IC50” value [1] read?
**A.** The value was over 5.

**Q.** And the IC50 [3]?
**A.** The IC50 was over 40 µM.

**Q.** What about the IC50 [2] of the same compound?
**A.** The IC50 was 7.9 µM.

**Q.** With `Cl.O=C(Nc1cccnc1)c1ccc(CNS(=O)(=O)c2ccc(CN3CCOCC3)cc2)cc1` as the compound, how does the “Ratio IC50” value [1] read?
**A.** Its value is over 100.

**Q.** What about the IC50 [2] of the same compound?
**A.** Its IC50 is under 1 µM.

**Q.** With `Cc1cccc(Nc2nc(-c3ccncc3-c3cn(CCOCCOCCOCCOCCOCCOCCN)nn3)cs2)c1.O=C(O)C(F)(F)F` as the compound, how does the “Ratio IC50” value [1] read?
**A.** The value was 1.3.

**Q.** And the IC50 [3]?
**A.** Its IC50 is 3.9 µM.

**Q.** And the IC50 [2]?
**A.** The IC50 was 2.9 µM.

**Q.** What does the source list for `CC(C)(C)c1ccc(S(=O)(=O)NCc2ccc(C(=O)Nc3cccnc3)cc2)cc1`?
**A.** Ratio IC50 [1]: >250; IC50 [3]: > 40 µM; IC50 [2]: 0.16 µM

**Q.** For `Cn1ccc(-c2cccc(S(=O)(=O)NCc3ccc(C(=O)Nc4cccnc4)cc3)c2)n1`, which “Ratio IC50” value [1] is on record?
**A.** Its value is over 100.

**Q.** And the IC50 [2]?
**A.** Its IC50 is under 1 µM.

**Q.** Which “Ratio IC50” value [1] does the source give for `Cc1cccc(Nc2nc(-c3ccnc(-c4cn(CCCCCCN)nn4)c3)cs2)c1.O=C(O)C(F)(F)F` here?
**A.** Its value is 1.5.

**Q.** And the IC50 [3]?
**A.** Its IC50 is 2.6 µM.

**Q.** And the IC50 [2]?
**A.** Its IC50 is 1.7 µM.

**Q.** With `CCN(c1cccc(C)c1)c1nc(-c2ccnc(-c3cn(CCOCCOCCOCCOCCOCCOCCN)nn3)c2)cs1` as the compound, how does the IC50 [3] read?
**A.** The IC50 was over 40 µM.

**Q.** And the IC50 [2]?
**A.** Its IC50 is over 40 µM.

**Q.** What does the source list for `CN1CCN(c2ccc(S(=O)(=O)NCc3ccc(C(=O)Nc4cccnc4)cc3)cc2)CC1`?
**A.** Ratio IC50 [1]: >100; IC50 [2]: < 1 µM
